Results on 6 molecules are retold here after ChEMBL document CHEMBL5030538 (J Med Chem, 2021).

Active and inactive are the calls of the source. No cut-off for these calls is given here.

The nature of experiment [1]: Displacement of [3H]-DTG from sigma 2 receptor in guinea pig brain membranes after 120 mins by microbeta scintillation counting method. On the technique in general: Loss of bound radioactivity is the signal in a displacement assay; it reports binding, not function.
In experiment [2] the test system is HREC. Put plainly: Antiangiogenic activity against HREC cells assessed as inhibition of tube formation measured after 24 hrs by matrigel based tube formation assay. The settings on record: Homo sapiens. It counts as functional, cell-based.
Experiment [3] has as its system HREC. Put plainly: Antimigratory activity against VEGF-A stimulated HREC assessed as inhibition of cell motility at 5 uM in presence of AC927 measured after 48 hrs by wound closure assay. It counts as functional. The settings on record: Homo sapiens. In outline: (§1)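 Primary HREC grown to confluence were scratched to make a 1 mm wound and washed with PBS. They were then incubated 48 h at 37 °C in complete medium with 80 ng/mL VEGF-A and 5 μM compound, alone or with 2 μM PTZ or 2 μM AC927. Wounds were photographed by phase contrast at 0, 24 and 48 h, and closure taken as the distance both fronts moved into the wound. Mean ± SEM of three independent experiments, three wells each.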

For experiment [4], the system named is HREC. The experiment is described as follows: Antimigratory activity against VEGF-A stimulated HREC assessed as wound closure at 5 uM measured after 48 hrs by wound closure assay. It counts as functional, tissue-based. The settings on record: Homo sapiens. An outline of the steps:
as §1

For experiment [5], the system named is HREC. The experiment is described as follows: Antimigratory activity against VEGF-A stimulated HREC assessed as wound closure at 5 uM in presence of PTZ measured after 48 hrs by wound closure assay. To be noted: Homo sapiens. It counts as functional, tissue-based. In outline:
as §1

Experiment [6] in a line: Antiproliferative activity against VEGF-A stimulated human retinal endothelial cell assessed as reduction in cell viability measured after 48 hrs by MTT assay. It counts as functional. The settings on record: HREC.
Experiment [7] is described as follows: Antiangiogenic activity against VEGF-A stimulated Human endothelial cell assessed as cell proliferation measured after 72 hrs by crystal violet assay. In kind it is functional, tissue-based.
Experiment [8] in a line: Antiproliferative activity against VEGF-A stimulated human retinal endothelial cell assessed as reduction in cell viability measured after 72 hrs by MTT assay. In kind it is functional. To be noted: HREC.
Experiment [9] in a line: Antiangiogenic activity against VEGF-A stimulated human retinal endothelial cell assessed as cell proliferation measured after 48 hrs by crystal violet assay. In kind it is functional. The settings on record: HREC. An outline of the steps:
(§2)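 They were then treated at 5 μM with or without 80 ng/mL VEGF-A, with DMSO as vehicle. Cells were PBS-washed, fixed in 4% paraformaldehyde, stained with 0.5% crystal violet in 20% methanol, extracted with 10% acetic acid and read at 570/590 nm. Proliferation is given as % of vehicle; triplicate.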

Experiment [10] is described as follows: Antiproliferative activity against VEGF-A stimulated human retinal endothelial cell assessed as reduction in cell viability measured after 24 hrs by MTT assay. It counts as functional. To be noted: HREC. On the technique in general: Tetrazolium dyes change colour on reduction, which living cells bring about.
Experiment [11] in a line: Antiangiogenic activity against VEGF-A stimulated human retinal endothelial cell assessed as cell proliferation measured after 24 hrs by crystal violet assay. In kind it is functional. To be noted: HREC. In outline:
as §2

A word on the Ki: it is the equilibrium dissociation constant of an inhibitor or competing ligand from its target. Higher therefore signals weaker binding. For orientation: IC50 means the concentration at which inhibition is half-maximal.

`O[C@H](CCCN1CCC(O)(c2ccc(Cl)cc2)CC1)c1ccc(F)cc1` displayed a Ki in experiment [1] of 0.032 µM.

Consider `CCCC(CCC)C(=O)O[C@@H](CCCN1CCC(O)(c2ccc(Cl)cc2)CC1)c1ccc(F)cc1`, for which the result in experiment [2] and in experiment [4] was Active. In [3], the result was inactive.

For the molecule `CCCC(CCC)C(=O)O[C@H](CCCN1CCC(O)(c2ccc(Cl)cc2)CC1)c1ccc(F)cc1`, the result in experiment [2] and in experiment [4] was Active. The result in experiment [3] and in experiment [5] was inactive.

Consider `CCCC(CCC)C(=O)OC(CCCN1CCC(O)(c2ccc(Cl)cc2)CC1)c1ccc(F)cc1` (racemic), for which affinity in [1] was put at a Ki of 0.124 µM. In addition, the outcome in experiment [2] and in experiment [4] was Active.

On to `OC(CCCN1CCC(O)(c2ccc(Cl)cc2)CC1)c1ccc(F)cc1` (racemic) [HYDROXYHALOPERIDOL], for which the IC50 in experiment [6] is 128 µM; in experiment [7], 69.2 µM; in experiment [8], 69 µM; in experiment [9] it was 129 µM; in [10], greater than 200 µM.

As to `CCCC(CCC)C(=O)O` [VALPROIC ACID], the IC50 in experiment [7] is 1380 µM; in experiment [11], 1230 µM; in experiment [9], 1450 µM.
